Bioassay records as filed in PubChem BioAssay.
OX1R antag-1: OX1R (human) antagonism; 1.8% of 330,000 active; O43613; OX1R-expressing cells, FRET antagonist read-out; inhibition, % at 6.6 µM; in the data active = inhibition mostly above about 38%, no sharp cut-off; inactive = mostly below about 40%;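 note: 0% = agonist challenge alone and 100% = reference antagonist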
TAAR1 ag: human TAAR1 agonism; Q96RJ0; CHO RD-HGA16 TAAR1, Fluo-8 calcium fluorescence; vehicle wells 0%, saturating PEA agonist 100%; activation, % at 3 µM; 0.99% of 360,000 active; AID 624467;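 active = activation above the mean activation of all test compounds in the run plus 3 SD, cut at about 38% in these data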
Target sequence (Q96RJ0 whole entry, looked up): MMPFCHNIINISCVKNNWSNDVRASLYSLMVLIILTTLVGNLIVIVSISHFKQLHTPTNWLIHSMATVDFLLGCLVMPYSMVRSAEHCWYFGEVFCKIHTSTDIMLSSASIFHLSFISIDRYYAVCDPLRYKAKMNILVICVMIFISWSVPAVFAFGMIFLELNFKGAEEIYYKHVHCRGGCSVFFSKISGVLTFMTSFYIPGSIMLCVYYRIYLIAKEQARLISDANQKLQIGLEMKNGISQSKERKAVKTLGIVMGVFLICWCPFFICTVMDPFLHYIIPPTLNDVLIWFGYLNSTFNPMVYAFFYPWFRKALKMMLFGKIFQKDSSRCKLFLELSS
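System: CHO-derived RD-HGA16 cells with stable Gα16 and human TAAR1. Times: 17-24 h plating, Fluo-8 75 min 37 °C, 30 min RT. Measured by: calcium-sensitive Fluo-8 signal, excitation 470-495, emission 515-575 nm. Read-out basis: % activation relative to PEA EC100 response. Control set: DMSO and PEA EC100. Repeats: no replicates (n 1).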
GPR7 antagonist: blocks human GPR7 receptor signaling; GPR7-expressing cells, fluorescence antagonist assay; P48145; inhibition, % at 4.4 µM; 1.1% of 290,000 active; AID 1861; in the data active = inhibition above about 16%, passing the limit was not always enough;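 note: cells stimulated with the agonist NPW; 0% = agonist with vehicle and 100% = vehicle without agonist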
Target sequence (P48145 whole entry, looked up): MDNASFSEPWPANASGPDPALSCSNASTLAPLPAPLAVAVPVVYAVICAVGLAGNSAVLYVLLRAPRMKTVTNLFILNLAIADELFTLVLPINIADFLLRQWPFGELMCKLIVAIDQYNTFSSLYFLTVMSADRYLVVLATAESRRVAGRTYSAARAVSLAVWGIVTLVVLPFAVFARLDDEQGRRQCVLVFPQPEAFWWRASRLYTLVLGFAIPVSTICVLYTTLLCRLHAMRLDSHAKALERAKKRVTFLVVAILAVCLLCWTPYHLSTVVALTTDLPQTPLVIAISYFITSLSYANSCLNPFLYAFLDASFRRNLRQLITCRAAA
CHO parental Ca: signal in parental CHO cells, OX1R antagonist counter-screen; parental CHO-K1, ATP-induced calcium, Fluo-8 fluorescence; inhibition, % at 5.6 µM; 0.63% of 330,000 active;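 active = inhibition above that plate's mean sample inhibition plus 3 SD, cut at about 26% in these data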;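 note: 0% = ATP-challenged DMSO wells and 100% = DMSO wells without ATP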
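Assay system – parental CHO cells · Reagent – ATP stimulus · Detection – intracellular calcium via Fluo-8 no-wash fluorescent dye · Evaluation – percent inhibition of ATP-evoked calcium rise, normalized to controls · Controls – ATP wells versus no-ATP DMSO wells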
OX1R antag-2: antagonists of human orexin 1 receptor; O43613; CHO/OX1R cells, Fluo-8 calcium fluorescence, orexin A; inhibition, % at 5 µM; 0.43% of 330,000 active;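 active = inhibition above its plate's threshold, mean inhibition of all tested compounds on the plate plus 3 SD, cut at about 37% in these data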;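 note: 0% = orexin A challenge wells and 100% = SB-334867-A antagonist wells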
TAAR1 antagonist: human TAAR1 antagonism. Q96RJ0. CHO RD-HGA16 TAAR1, Fluo-8 calcium fluorescence, antagonist. inhibition, % at 3 µM. 1.5% of 360,000 active. AID 624466;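 active = inhibition above a per-plate cutoff, the mean inhibition of test compounds on that plate plus 3 SD, cut at about 49% in these data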;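 note: 0% = DMSO plus EC80 beta-PEA response and 100% = DMSO alone without agonist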
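System: CHO RD-HGA16 cells bearing hTAAR1. Reagent: EC80 β-phenethylamine stimulus. Schedule: seeding 17-24 h prior, 75-min 37 °C, 30-min RT dye loading. Signal: Fluo-8 intracellular calcium dye fluorescence, real-time kinetic reads. Read-out: % inhibition from peak post-agonist over basal fluorescence ratio. Benchmarks: vehicle wells and EC80 agonist wells. Replicates: n of 1.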
Numbers without * were called inactive; x = not tested or not shown. Most compounds without a hit are left out; they make up all but 4.6% or so of the library.

SMILES | OX1R antag-1 | TAAR1 ag | GPR7 antagonist | CHO parental Ca | OX1R antag-2 | TAAR1 antagonist
COc1ccc([C@H]2CC(=O)C=C(c3ccc(F)cc3OCc3ccccc3)C2)cc1 | -1 | 17 | x | 0 | 29 | 52*
O=C(CSc1nnc(Cc2csc(Nc3cccc(Cl)c3)n2)o1)N1CCc2ccccc21 | 61 | 1 | 0 | -3 | 8 | 51*
COc1ccccc1C1NC(=O)CCC1[N+](=O)[O-] (stereo unspecified) | 2 | 0 | -6 | -3 | -10 | -5
O=[N+]([O-])c1ccccc1N/N=C/c1ccc2c(c1)OCO2 | x | 1 | 0 | x | x | 4
CC(C(=O)O)N(C(=O)c1ccccc1)c1ccc(F)cc1 (stereo unspecified) | 13 | 6 | -2 | 0 | 1 | 0
O=C(N/C(=C\c1ccc(Cl)cc1)C(=O)N1CCCCC1)c1ccco1 | 29 | 4 | -7 | -14 | -13 | -5
CCc1ccc([C@@H]2CC=C(C(=O)O)[C@H](c3ccc(C(C)(C)C)cc3)N2S(=O)(=O)c2ccc(C)cc2)cc1 | -6 | 2 | x | 70* | 4 | 15
COc1ccccc1N1CCN(C(=O)c2cccc(S(=O)(=O)Nc3ccccc3F)c2)CC1 | 1 | 18 | x | -13 | 7 | 54*
NC(=S)Nc1ccc(F)cc1F | 15 | 0 | -11 | 1 | -7 | -3
O=C(NCCn1cc(SCc2ccccc2)c2ccccc21)c1ccccc1F | 17 | 1 | -9 | 66* | -3 | 64*
COc1cc(NS(=O)(=O)c2ccc(C)cc2C)cc(OC)c1OC | 28 | 8 | -2 | 51* | 30 | 34
O=C(COC(=O)CSc1ccc(F)cc1)NNC(=O)c1ccc([N+](=O)[O-])cc1 | 59* | 1 | x | -2 | 3 | -3
CC(C)(C)NC(=O)COC(=O)c1ccccc1NC(=O)c1ccco1 | 6 | 2 | 0 | -13 | -17 | 7
CCNC(=O)O/N=C1\CCCCC1c1ccc([N+](=O)[O-])cc1[N+](=O)[O-] (stereo unspecified) | 46* | 2 | 0 | -3 | -16 | -6
O=C(CC(=O)N/N=C/c1ccccc1)NCc1ccccc1 | 17 | 21 | -5 | 8 | 9 | -4
O=S(=O)(NCc1cc(-c2ccc(Cl)cc2)no1)c1ccccc1 | 18 | 1 | -4 | 2 | 4 | 5
Cc1onc(-c2c(Cl)cccc2Cl)c1CO/N=C(\C#N)c1c(Cl)cccc1Cl | 18 | 3 | -6 | 1 | -25 | 49*
Clc1ccc(SCCOCCN2CCc3ccccc3C2)cc1 | 22 | 38* | 11 | -18 | -23 | -7
O=C(Nc1ccncc1)c1ccc2c(c1)C(=O)N(C1CCCCC1)C2=O | 45 | 32 | 1 | 51* | 43 | 45
FC(F)(F)c1cc(C(F)(F)F)c2ccc(N3CCN(c4ccc(Cl)cc4)CC3)nc2n1 | 16 | 6 | -7 | 0 | -14 | -27
O=C(O)c1cccc(Nc2cc(Cl)c3nonc3c2[N+](=O)[O-])c1 | 58* | 1 | 1 | -12 | -6 | -23
NC(=O)C1CCN(C2=C(NS(=O)(=O)c3ccc(Br)cc3)C(=O)c3ccccc3C2=O)CC1 | 76* | 4 | -2 | -18 | -17 | -3
COc1cccc(CNC(=O)C(C)n2ccc3cc(S(=O)(=O)N4CCCCCC4)ccc32)c1 (stereo unspecified) | 12 | 0 | 4 | -6 | -5 | -2
COCOc1cccc(CN2CCC2(C)C(=O)NCCNC(C)=O)c1 (stereo unspecified) | x | 3 | x | x | x | -2
CN(C)c1ccc(C=C2SC(=S)N(Cc3ccco3)C2=O)cc1 | x | 44* | x | x | x | 53*
SMILES | OX1R antag-1 | TAAR1 ag | GPR7 antagonist | CHO parental Ca | OX1R antag-2 | TAAR1 antagonist
CCOC(=O)[C@]12CCC=C1N(Cc1ccco1)C(=O)[C@H](CC(=O)NCCCCc1ccccc1)C2 | x | 3 | x | x | x | -20
CC(Oc1ccccc1)C(=O)N1CCN=C1SCc1cccc(F)c1 (stereo unspecified) | 9 | 9 | 11 | -12 | -17 | 10
Cc1cccc(-c2ncc(CN3CCN(CCC(C)C)C(CCO)C3)cn2)c1 (stereo unspecified) | 17 | 7 | 19* | -13 | -30 | -12
O=C(COc1ccccc1)OC(C(=O)c1ccccc1)c1ccccc1 (stereo unspecified) | 6 | 3 | -7 | 0 | -15 | -5
Cc1cccc(NC(=O)c2sc3nc4c(c(-c5cccs5)c3c2N)CN(C)CC4)c1 | 76* | 3 | -2 | -12 | -13 | -8
CCOC(=O)CCNC(=O)N1CCCC(CCC(=O)N(C)CCc2ccccn2)C1 (stereo unspecified) | 12 | 4 | -12 | -4 | -12 | -5
OC(COc1ccc2c(c1)OCO2)CN1CCc2ccccc2C1 (stereo unspecified) | 12 | 3 | -7 | -10 | 18 | -16
CCOC(=O)c1ccc(NC(=O)CN(c2ccc(C)cc2)S(=O)(=O)c2c(C)n[nH]c2C)cc1 | 1 | 34 | 12 | 9 | 19 | 52*
COc1ccc(CNC(=O)CN(c2ccc(C(C)C)cc2)S(=O)(=O)c2c(C)noc2C)cc1 | 9 | 2 | 7 | -26 | -27 | -18
CCC(Sc1nc2ncccc2[nH]1)C(=O)NC1CCCC1 (stereo unspecified) | 17 | 3 | -10 | -8 | -18 | -26
CS(=O)(=O)c1ccc(C(=O)OCC(=O)NC(=O)C2CCCCC2)cc1[N+](=O)[O-] | 49* | 3 | -2 | 17 | 6 | 15
Cc1cccc(NC(=O)c2cc(-c3ccc(C)s3)nc3ccccc23)n1 | 27 | 10 | -15 | -32 | -33 | 51*
O=C(CCc1nnc2ccc(N3CCCCC3)nn12)NCC1CCN(Cc2ccc(F)cc2)CC1 | 13 | -2 | 0 | -4 | -31 | -33
CCOc1ccc(N2C(=O)c3ccc(C(=O)OCc4c(C)noc4C)cc3C2=O)cc1 | 6 | 11 | 2 | -5 | -18 | -7
COC(=O)c1ccc(Cn2cnc3c(N)ncnc32)cc1 | x | -1 | x | x | x | -12
CC1CCC(NC(=O)CNC(=O)c2cccs2)CC1 (stereo unspecified) | 28 | 3 | -20 | -12 | -17 | -11
CCOC(=O)C1CCN(C2=C(NS(=O)(=O)c3ccc(Br)cc3)C(=O)c3ccccc3C2=O)CC1 | 75* | -3 | -9 | -33 | -41 | -2
CCn1cc(C(=O)Nc2ccc(Oc3cccnc3)cc2)c2ccccc21 | x | 5 | x | x | x | 22
COC(=O)c1sc(=S)sc1C(=O)OC | 16 | 0 | 10 | -3 | -14 | -1
